From ChEMBL document CHEMBL1145922, “1,2-benzisoxazole phosphorodiamidates as novel anticancer prodrugs requiring bioreductive activation” (J Med Chem, 2003)

How the values were obtained:
[1] = tested on: V79; assay: In vitro cytotoxicity against Chinese hamster lung (V-79 cells) fibroblast determined using sulforhodamine B (SRB) assay; type: functional, cell-based; settings: Cricetulus griseus
Method in brief: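 V-79 Chinese hamster lung fibroblasts, about 15×10^3 cells/well, preincubated 24 h, then drug at eight concentrations for 48 h, aerobic. Fixed with cold TCA, stained with 0.4% SRB, dye solubilized in 10 mM Tris, read at 564 nm. % growth versus untreated control; first-order decay fit gives IC50. Triplicates, three experiments, mean ± SD.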

[2] = organism: Rattus norvegicus; assay: Metabolic stability after incubation for 30 minutes in rat liver in oxic condition in absence of NADPH; type: functional
Method in brief: (§1)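 Phenobarbital-induced rat liver S-9 fraction, substrate 2.5 mM final, with 5 mM NADPH or no cofactor, 30 min at 37 °C, oxic or nitrogen-purged (hypoxic). Quenched with ice-cold methanol and centrifuged; supernatant analysed by TLC densitometry (ethyl acetate/ethanol eluent) for unchanged parent, reported as % remaining, mean ± SD of three experiments.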

[3] = organism: Rattus norvegicus; assay: Alkylating Activity after incubation for 30 minutes in rat liver in Hypoxic condition in absence of NADPH; type: functional, organism-based
Method in brief: (§2)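 Phenobarbital-induced rat liver S-9 fraction (17.9 or 18.2 mg/mL protein), substrate 2.5 mM final (added in methanol/water 50:50), NADPH 5 mM or no cofactor, 30 min at 37 °C. Hypoxic samples purged with nitrogen 15–20 min in sealed vials. Stopped with ice-cold methanol, proteins removed; alkylating activity by NBP assay, absorbance at 542 nm, mean of two experiments.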

[4] = organism: Rattus norvegicus; assay: Alkylating Activity after incubation for 30 minutes in rat liver in Hypoxic condition in presence of NADPH; type: functional, organism-based; method in brief: as §2
[5] = organism: Rattus norvegicus; assay: Metabolic stability after incubation for 30 minutes in rat liver in hypoxic condition in presence of NADPH; type: functional; method in brief: as §1
[6] = organism: Rattus norvegicus; assay: Metabolic stability after incubation for 30 minutes in rat liver in hypoxic condition in absence of NADPH; type: functional; method in brief: as §1
[7] = organism: Rattus norvegicus; assay: Metabolic stability after incubation for 30 minutes in rat liver in oxic condition in presence of NADPH; type: functional; method in brief: as §1
[8] = organism: Rattus norvegicus; assay: Alkylating Activity after incubation for 30 minutes in rat liver in oxic condition in presence of NADPH; type: functional, organism-based; method in brief: as §2
[9] = organism: Rattus norvegicus; assay: Alkylating Activity after incubation for 30 minutes in rat liver in oxic condition in absence of NADPH; type: functional, organism-based; method in brief: as §2

SMILES | IC50 [1] [µM] | Compound remaining [2] [%] | Absorbance [3] | Absorbance [4] | Compound remaining [5] [%] | Compound remaining [6] [%] | Compound remaining [7] [%] | Absorbance [8] | Absorbance [9]
CCc1noc2ccccc12 | > 2000 | – | – | – | – | – | – | – | –
NP(=O)(OCCc1noc2ccc([N+](=O)[O-])cc12)N(CCCl)CCCl (stereo unspecified) | 311 | 79 | 0.85 | 2.23 | 1 | 76 | 1 | – | –
COc1ccc2c(CCOP(N)(=O)N(CCCl)CCCl)noc2c1 (stereo unspecified) | 241 | 78 | 0.42 | 2.35 | 45 | 79 | 46 | 2.31 | 0.32
NP(=O)(OCCc1noc2ccccc12)N(CCCl)CCCl (stereo unspecified) | 411 | 97 | 0.38 | 2.02 | 34 | 98 | 33 | 1.97 | 0.26
